Source: PubChem BioAssay AID977617 (Broad Institute, 2014)
Values joined by “and” are separate entries in the source; they are usually repeats but may differ in a detail not shown here. Equal values may be shown once. Active and inactive are the calls of the source.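 How the source made its calls: active means cell killing, with a fitted half-maximal concentration at or below twice the top valid dose tested; inconclusive means flat fit with a moderate signal drop, or a poor fit; inactive means effect in the rising direction, plus the rest.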

Tested on: not listed separately
Assay: viability loss in A549 lung cancer cells – cell-based, CellTiter-Glo luminescence, dry powder, set 13, cytotoxicity control, dose response (AID 977617)
Details: A549 viability, CellTiter-Glo ATP luminescence, 72 h; at 26 µM (top of the series)
How it was run: (§1)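 Test system – A549 human lung carcinoma cells, cell-based viability · Amount – 1000 cells/well · Read-out – viability via ATP, lower signal means cytotoxic · Dosing – compound concentration series on A549 cells · Incubation – 24 h pre-dosing, 72 h exposure at 37 °C · Medium – DMEM, 10% FBS · Technique – CellTiter-Glo ATP luminescence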

Structure (SMILES)	activity change, negative = cytotoxicity
C[C@@H](O)C#Cc1ccc2c(c1)O[C@@H](CN(C)C(=O)c1ccc(-c3ccccc3)cc1)[C@@H](C)CN([C@@H](C)CO)S2(=O)=O	-7.04% (inactive)
CO[C@H]1CN(C)C(=O)c2ccc(NC(=O)c3ccc(F)cc3)cc2OC[C@H](C)N(C(=O)c2ccc(F)cc2)C[C@@H]1C	2.69% (inactive)
C[C@H]1CN([C@@H](C)CO)S(=O)(=O)c2ccc(Br)cc2O[C@H]1CN(C)Cc1ccc(-c2ccccc2)cc1	-3.47% (inactive)
C[C@H](O)C#Cc1ccc2c(c1)O[C@@H](CN(C)Cc1ccc(-c3ccccc3)cc1)[C@@H](C)CN([C@H](C)CO)S2(=O)=O	12.2% (inactive)
C[C@@H](O)C#Cc1ccc2c(c1)O[C@@H](CN(C)Cc1cccnc1)[C@@H](C)CN([C@@H](C)CO)S2(=O)=O	-0.989% (inactive)
COc1ccc(-c2ccc3c(c2)O[C@@H](CN(C)Cc2ccc(-c4ccccc4)cc2)[C@@H](C)CN([C@@H](C)CO)S3(=O)=O)cc1	-11.8% (inactive)
CNC[C@@H]1Oc2cc(Br)ccc2S(=O)(=O)N([C@@H](C)CO)C[C@@H]1C	-12.1% (inactive)
C[C@@H](O)C#Cc1ccc2c(c1)O[C@@H](CN(C)S(=O)(=O)c1ccc(-c3ccccc3)cc1)[C@@H](C)CN([C@@H](C)CO)S2(=O)=O	0.446% (inactive)
C[C@@H](O)C#Cc1ccc2c(c1)O[C@@H](CN(C)Cc1ccncc1)[C@@H](C)CN([C@@H](C)CO)S2(=O)=O	-7.94% (inactive)

Tested on: A549 viability, CellTiter-Glo ATP luminescence, 72 h
Assay: as above
Details: not given
How it was run: as §1

Structure (SMILES)	AC50
C[C@H](O)C#Cc1ccc2c(c1)O[C@H](CN(C)Cc1ccc(-c3ccccc3)cc1)[C@@H](C)CN([C@H](C)CO)S2(=O)=O	19.4 µM
COc1ccc(-c2ccc(CN(C)C[C@@H]3Oc4cc(C#C[C@@H](C)O)ccc4S(=O)(=O)N([C@@H](C)CO)C[C@@H]3C)cc2)cc1	14.1 µM
C[C@@H](O)C#Cc1ccc2c(c1)O[C@@H](CN(C)Cc1ccc(-c3cccc(Cl)c3)cc1)[C@@H](C)CN([C@@H](C)CO)S2(=O)=O	14.1 µM
Cc1ccccc1-c1ccc(CN(C)C[C@@H]2Oc3cc(C#C[C@@H](C)O)ccc3S(=O)(=O)N([C@@H](C)CO)C[C@@H]2C)cc1	16.7 µM
C[C@H]1CN([C@@H](C)CO)S(=O)(=O)c2ccc(C#CC(C)(C)O)cc2O[C@H]1CN(C)Cc1ccc(-c2ccccc2)cc1	19.9 µM
COc1ccccc1-c1ccc(CN(C)C[C@@H]2Oc3cc(C#C[C@@H](C)O)ccc3S(=O)(=O)N([C@@H](C)CO)C[C@@H]2C)cc1	12.9 µM
COc1cccc(-c2ccc(CN(C)C[C@@H]3Oc4cc(C#C[C@@H](C)O)ccc4S(=O)(=O)N([C@@H](C)CO)C[C@@H]3C)cc2)c1	15.2 µM
C[C@@H](O)C#Cc1ccc2c(c1)O[C@@H](CN(C)Cc1ccc(-c3ccccc3Cl)cc1)[C@@H](C)CN([C@@H](C)CO)S2(=O)=O	14.4 µM
C[C@H](CO)N1C[C@H](C)[C@@H](CN(C)Cc2ccc(-c3ccccc3)cc2)Oc2cc(C#C[C@@H](C)O)ccc2S1(=O)=O	27.1 µM
C[C@H](O)C#Cc1ccc2c(c1)O[C@@H](CN(C)Cc1ccc(-c3ccccc3)cc1)[C@H](C)CN([C@@H](C)CO)S2(=O)=O	26.1 µM
C[C@H](O)C#Cc1ccc2c(c1)O[C@H](CN(C)Cc1ccc(-c3ccccc3)cc1)[C@@H](C)CN([C@@H](C)CO)S2(=O)=O	6 µM
C[C@H](O)C#Cc1ccc2c(c1)O[C@@H](CN(C)Cc1ccc(-c3ccccc3)cc1)[C@@H](C)CN([C@@H](C)CO)S2(=O)=O	22.6 µM
C[C@@H](O)C#Cc1ccc2c(c1)O[C@@H](CN(C)Cc1ccc(-c3ccc(Cl)cc3)cc1)[C@@H](C)CN([C@@H](C)CO)S2(=O)=O	9.62 µM
C[C@H](O)C#Cc1ccc2c(c1)O[C@@H](CN(C)Cc1ccc(-c3ccccc3)cc1)[C@H](C)CN([C@H](C)CO)S2(=O)=O	22.1 µM
C[C@@H]1CN([C@@H](C)CO)S(=O)(=O)c2ccc(C#C[C@@H](C)O)cc2O[C@H]1CN(C)Cc1ccc(-c2ccccc2)cc1	26.1 µM
Cc1ccc(-c2ccc(CN(C)C[C@@H]3Oc4cc(C#C[C@@H](C)O)ccc4S(=O)(=O)N([C@@H](C)CO)C[C@@H]3C)cc2)cc1	15.7 µM
C[C@@H](O)C#Cc1ccc2c(c1)O[C@H](CN(C)Cc1ccc(-c3ccccc3)cc1)[C@@H](C)CN([C@@H](C)CO)S2(=O)=O	19.4 µM
C[C@@H](O)C#Cc1ccc2c(c1)O[C@@H](CN(C)Cc1ccc(-c3ccccc3)cc1)[C@@H](C)CN([C@@H](C)CO)S2(=O)=O	17.7 µM and 19 µM
Cc1cccc(-c2ccc(CN(C)C[C@@H]3Oc4cc(C#C[C@@H](C)O)ccc4S(=O)(=O)N([C@@H](C)CO)C[C@@H]3C)cc2)c1	15 µM
